Measurements: ChEMBL document CHEMBL4673342, “Lipid-Lowering Activities of Cucurbitacins Isolated from Trichosanthes cucumeroides and Their Synthetic Derivatives” (2020)
Activity calls are given as the source filed them. The rule behind the calls is not given here.

Tests used:
[1] = Induction of […] uptake in human HepG2 cells assessed as fold change at 5 uM by DIL probe based fluorescence assay; type: functional
Outline: (§1)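 HepG2 cells (passages 4–11) in DMEM/10% FBS were treated with DMSO or compound at 5 µM, then given DiI-labelled human plasma LDL (20 µg/mL) for 3 h at 37 °C in the dark. After ice-cold PBS/0.4% albumin rinses, cell-bound dye was extracted with isopropanol and fluorescence read at 520–578 nm. Uptake rate is relative to DMSO. Positive control nagilactone B at 5 µM; n = 3.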

HepG2 [2] = assay: Upregulation of LDLR protein expression in human HepG2 cells by Western blot analysis; type: functional, cell-based; conditions: dose 1-20 µM
Outline: (§2)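 HepG2 cells were cultured 12 h, then held a further 24 h in medium with 2% LPDS. Cells were treated with compound across a concentration range, lysed with protease/phosphatase inhibitors, and 30 µg protein was run on 8% SDS-PAGE and blotted to PVDF. Membranes were blocked in 5% milk and probed overnight at 4 °C for LDLR or PCSK9. Mean ± SEM, n ≥ 5.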

HepG2 [3] = assay: Down regulation of PCSK9 protein expression in human HepG2 cells by Western blot analysis; type: functional, cell-based; conditions: dose 1-20 µM; outline: as §2
HepG2 [4] = assay: Induction of […] uptake in human HepG2 cells at 5 uM by DIL probe based fluorescence assay; type: functional, cell-based; outline: as §1

| SMILES | fold change (FC) [1] | Activity (HepG2 [2]) | Activity (HepG2 [3]) | Activity (HepG2 [4]) |
| --- | --- | --- | --- | --- |
| CC(=O)[C@H]1[C@H](O)C[C@@]2(C)[C@@H]3CC=C4[C@@H](CC(=O)[C@@H](O)C4(C)C)[C@]3(C)C(=O)C[C@]12C | 2.53 | Dose-dependent effect | Dose-dependent effect | – |
| CC(C)c1oc(=O)cc2c1[C@@H](O)[C@H]1OC(=O)[C@@]3(C)C[C@@H](O)[C@@H](O)[C@@]2(C)C13 (stereo partly drawn) | 2.07 | – | – | – |
| CC(=O)OC(C)(C)/C=C/C(=O)[C@](C)(O)[C@H]1[C@H](O)C[C@@]2(C)[C@@H]3[C@@H](O)C=C4[C@@H](CC(=O)[C@@H](O)C4(C)C)[C@]3(C)C(=O)C[C@]12C | – | Dose-dependent effect | Dose-dependent effect | – |
| CC1(C)C(=O)[C@@H](O)C[C@@H]2C1=CC[C@@H]1[C@@]2(C)C(=O)C[C@]2(C)[C@@H]([C@@](C)(O)C(=O)C[C@H](O)C(C)(C)O)[C@H](O)C[C@@]12C | – | – | – | Active |
| CC(=O)O[C@H]1C[C@@H]2C(=CC(=O)[C@@H]3[C@@]2(C)C(=O)C[C@]2(C)[C@@H]([C@@](C)(O)C(=O)/C=C/C(C)(C)OC(C)=O)[C@H](OC(=O)O)C[C@@]32C)C(C)(C)C1=O | – | – | – | Active |
